The text below walks through data of ChEMBL document CHEMBL4049454, “7-Substituted 2-Nitro-5,6-dihydroimidazo[2,1-b][1,3]oxazines: Novel Antitubercular Agents Lead to a New Preclinical Candidate for Visceral Leishmaniasis” (J Med Chem, 2017).

The test system of data set [1] is Trypanosoma cruzi. Kind of data set: […] activity against Trypanosoma cruzi infected in human MRC-5 cells by luciferase reporter gene assay. It is filed as functional, cell-based. The settings on record: MRC5. The procedure, abridged: (§1)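 Run at LMPH as IC50 determinations. L. infantum was grown in primary peritoneal mouse macrophages and T. cruzi on human lung fibroblasts (MRC-5). Each value is the mean of at least two independent determinations, run alongside MRC-5 and macrophage cytotoxicity tests.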

Data set [2] has as its system Mycobacterium tuberculosis. The experiment in a line: Antitubercular activity against Mycobacterium tuberculosis infected in BALB/c mouse assessed as reduction in bacterial burden at 100 mg/kg, po qd administered every 5 days a week for 3 weeks. It is filed as functional, organism-based. The gist of the method:
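Acute infection model in BALB/c mice: dosing at 100 mg/kg daily, 5 days a week for 3 weeks, starting day 11 after infection. Read-out is CFU reduction in treated mice, usually reported as a ratio of mean CFU reduction versus mice given the reference nitroimidazole.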

The test system of data set [3] is Leishmania infantum. Kind of data set: Antileishmanial activity against Leishmania infantum infected in primary peritoneal mouse macrophages by luciferase reporter gene assay. The format is functional. The procedure, abridged: as §1
Data set [4] is described as follows: Apparent permeability from apical to basolateral side in human Caco2 cells after 150 mins by LC-MS/MS analysis. The following applies: Caco-2. The format is ADME, cell-based. On the technique in general: Caco-2 monolayers are a common model of the intestinal barrier.
Data set [5] is described as follows: Apparent permeability from basolateral to apical side in human Caco2 cells after 150 mins by LC-MS/MS analysis. It is filed as ADME, cell-based. The following applies: Caco-2.
The nature of data set [6]: Extrapolated AUCinfinity in swiss albino mouse plasma at 40 mg/kg, po by LC-MS/MS analysis.

Each structure is given as a SMILES string. Activity calls are given as the source filed them. The calls are words filed in the database; no cut-off is given here.

By IC50 is commonly meant the midpoint of a concentration-inhibition curve. High values mean weaker potency in that assay, low ones greater potency in that assay. Broadly, the Papp A→B is how fast a substance crosses the layer from the apical side. One may read the Papp B→A as the apparent permeability from the basolateral to the apical side of a cell layer. As usually defined, the AUC(0-inf) is the area under the concentration-time curve extrapolated to infinity.

Regarding `O=[N+]([O-])c1cn2c(n1)OC(COc1ccc(OC(F)(F)F)cc1)CC2` (stereo not drawn), half-maximal inhibition in data set [1] (IC50) required 61 nM.

For the molecule `C[C@]1(COCc2ccc(-c3ccc(OC(F)(F)F)cc3)cc2)CCn2cc([N+](=O)[O-])nc2O1`, the outcome in data set [2] was Active. For the molecule `O=[N+]([O-])c1cn2c(n1)OC[C@@H](OCc1ccc(OC(F)(F)F)cc1)C2`, the result in data set [2] was Active. In the case of `O=[N+]([O-])c1cn2c(n1)OC(COc1ccc(-c3ccc(F)nc3)nc1)CC2` (stereo not drawn), the IC50 in data set [3] was greater than 64 µM. For `C[C@]1(COc2ccc(OC(F)(F)F)cc2)Cn2cc([N+](=O)[O-])nc2O1`, the Papp A→B at […] in data set [4] amounted to 22.6 ×10⁻⁶ cm/s. Moreover, the Papp B→A at […] in data set [5] came out at 24.7 ×10⁻⁶ cm/s.

`O=[N+]([O-])c1cn2c(n1)OC(COCc1ccc(-c3ccc(OC(F)(F)F)cc3)cc1)CC2` (stereo not drawn): in data set [6], the AUC(0-inf) is 47100 ng·h/mL.

Regarding `O=[N+]([O-])c1cn2c(n1)OC(COc1ccc(-c3ccc(F)cc3)cc1)CC2` (stereo not drawn), in data set [1], the IC50 is 63 nM.
